Structures are written as SMILES. ≈ marks a conversion by molar mass, not a printed value.

Broadly, the EC50 is the concentration giving half of the maximal effect.

Holding throughout (format): functional, organism-based
Assay [1] concerns Amaranthus tricolor. Description: Herbicidal activity against Amaranthus tricolor assessed as plant dead at 25 to 32 degC measured after 7 days. To be noted: 168 h. The procedure, abridged: (§1)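 Seedlings grown at 25-32 °C for about 7 days, then thinned to thirty plants per cup at the two-leaf stage. Emulsion (1 mL per cup) applied by Potter spray tower, after which plants were kept at 25-32 °C. Three replicates per concentration.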

Assay [2] concerns Glycine max. Description: Herbicidal activity against Glycine max (soybean) assessed as plant dead at 25 to 32 degC measured after 7 days. To be noted: 168 h. The procedure, abridged:
as §1

Assay [3] relates to Oryza sativa. Description: Herbicidal activity against Oryza sativa (rice) assessed as plant dead at 25 to 32 degC measured after 7 days. To be noted: 168 h. The procedure, abridged:
as §1

Assay [4] deals with Cucumis sativus. Description: Herbicidal activity against Cucumis sativus (cucumber) assessed as plant dead at 25 to 32 degC measured after 7 days. To be noted: 168 h. The procedure, abridged:
as §1

Assay [5] deals with Triticum aestivum. Description: Herbicidal activity against Triticum aestivum L. (wheat) assessed as plant dead at 25 to 32 degC measured after 7 days. To be noted: 168 h. The procedure, abridged: as §1
Assay [6] concerns Vigna radiata var. radiata. Description: Herbicidal activity against Vigna radiata var. radiata assessed as plant dead at 25 to 32 degC measured after 7 days. To be noted: 168 h. The procedure, abridged: as §1
Assay [7] has as its system Zea mays. The assay can be described thus: Herbicidal activity against Zea mays (maize) assessed as plant dead at 25 to 32 degC measured after 7 days. To be noted: 168 h. The procedure, abridged: as §1
Assay [8] relates to Lolium arundinaceum. Description: Herbicidal activity against Festuca arundinacea assessed as plant dead at 25 to 32 degC measured after 7 days. As to conditions: L., 168 h. The procedure, abridged: as §1

Regarding `Cc1cc(OC(C)(C)C(=O)ON=C2CCCCCCCCCCC(=O)OCCC2)ccc1Cl`, the EC50 in assay [1] turned out to be 50.1 µg/mL (≈ 104 µM).
As for `CC(C)(Oc1ccc(Cl)cc1)C(=O)ON=C1CCCCCCCCCCC(=O)OCCC1`, in assay [1], the concentration for a half-maximal effect (EC50) was found to be 46.5 µg/mL (≈ 99.8 µM).
In the case of `Cc1ccc(OC(C)(C)C(=O)ON=C2CCCCCCCCCCC(=O)OCCC2)cc1`, the EC50 in assay [1] worked out at 55.4 µg/mL (≈ 124 µM).
Turning to `CC(C)(Oc1ccccc1)C(=O)ON=C1CCCCCCCCCCC(=O)OCCC1`, the EC50 in assay [1] was found to be 34.6 µg/mL (≈ 80.2 µM).
In the case of `Cc1cc(Cl)ccc1OCC(=O)ON=C1CCCCCCCCCCC(=O)OCCC1`, the concentration for a half-maximal effect (EC50) in assay [1] is 19.6 µg/mL (≈ 43.4 µM).
Regarding `O=C1CCCCCCCCCCC(=NOC(=O)COc2ccc(Cl)cc2Cl)CCCO1`, the EC50 in assay [2] was determined as 14.4 µg/mL (≈ 30.5 µM); in assay [3], 2.5 µg/mL (≈ 5.29 µM); in assay [4] it was 1.5 µg/mL (≈ 3.18 µM); in assay [5] it was 38.4 µg/mL (≈ 81.3 µM); in assay [1], 7.7 µg/mL (≈ 16.3 µM); in assay [6], 2.8 µg/mL (≈ 5.93 µM). Besides, the concentration giving a half-maximal response (EC50) worked out at 0.3 µg/mL (≈ 0.635 µM) in assay [7] and 50.2 µg/mL (≈ 106 µM) in assay [8].
For `O=C1CCCCCCCCCCC(=NOC(=O)COc2ccc(Br)cc2Cl)CCCO1`, the EC50 in assay [1] came to 16.9 µg/mL (≈ 32.7 µM).
In the case of `CC(Oc1ccccc1)C(=O)ON=C1CCCCCCCCCCC(=O)OCCC1` (stereo unspecified), in assay [1], the EC50 was 22.4 µg/mL (≈ 53.6 µM).
As for `Cc1ccc(OC(C)C(=O)ON=C2CCCCCCCCCCC(=O)OCCC2)cc1` (stereo unspecified), the EC50 in assay [1] turned out to be 35.9 µg/mL (≈ 83.2 µM).
For `CC(Oc1ccccc1Cl)C(=O)ON=C1CCCCCCCCCCC(=O)OCCC1` (stereo unspecified), the EC50 in assay [1] was 18 µg/mL (≈ 39.8 µM).
As for `CC(Oc1cccc(Cl)c1)C(=O)ON=C1CCCCCCCCCCC(=O)OCCC1` (stereo unspecified), the EC50 in assay [1] worked out at 25.1 µg/mL (≈ 55.5 µM).
As to `CC(Oc1ccc(Cl)cc1)C(=O)ON=C1CCCCCCCCCCC(=O)OCCC1` (stereo unspecified), the concentration for a half-maximal effect (EC50) in assay [1] came out at 17.8 µg/mL (≈ 39.4 µM).
For the compound `Cc1cccc(OC(C)C(=O)ON=C2CCCCCCCCCCC(=O)OCCC2)c1C` (stereo unspecified), the half-maximal effective concentration (EC50) in assay [1] was determined as 49.6 µg/mL (≈ 111 µM).
Take `Cc1cc(OC(C)C(=O)ON=C2CCCCCCCCCCC(=O)OCCC2)ccc1Cl` (stereo unspecified): the half-maximal effective concentration (EC50) in assay [1] came to 9.5 µg/mL (≈ 20.4 µM).
On to `CC(Oc1ccc(Cl)cc1Cl)C(=O)ON=C1CCCCCCCCCCC(=O)OCCC1` (stereo unspecified), for which the EC50 in assay [1] was determined as 13.5 µg/mL (≈ 27.8 µM).
As for `CC1CCC(=NOC(=O)COc2ccc(Cl)cc2)CCCCCCCCCCC(=O)O1` (stereo unspecified), the EC50 in assay [1] stood at 12.4 µg/mL (≈ 27.4 µM).
On the same count and under the same terms, to `Cc1cc(Cl)ccc1OCC(=O)ON=C1CCCCCCCCCCC(=O)OC(C)CC1` (stereo unspecified) belongs 8 µg/mL (≈ 17.2 µM); to `Cc1cc(OCC(=O)ON=C2CCCCCCCCCCC(=O)OC(C)CC2)ccc1Cl` (stereo unspecified), 3.4 µg/mL (≈ 7.3 µM); to `CC1CCC(=NOC(=O)COc2ccc(Cl)cc2Cl)CCCCCCCCCCC(=O)O1` (stereo unspecified), 8.2 µg/mL (≈ 16.9 µM).
For `CC1CCC(=NOC(=O)COc2ccc(Br)cc2Cl)CCCCCCCCCCC(=O)O1` (stereo unspecified), the EC50 in assay [1] was determined as 14.4 µg/mL (≈ 27.1 µM).
With `CC1CCC(=NOC(=O)C(C)Oc2ccc(Cl)cc2)CCCCCCCCCCC(=O)O1` (stereo unspecified), the concentration for a half-maximal effect (EC50) in assay [1] is 4.8 µg/mL (≈ 10.3 µM).
For the compound `O=C1CCCCCCCCCC/C(=N/OC(=O)COc2ccc(Cl)cc2)CCCO1`, the EC50 in assay [1] worked out at 16.3 µg/mL (≈ 37.2 µM).
Take `O=C1CCCCCCCCCC/C(=N\OC(=O)COc2ccc(Cl)cc2)CCCO1`: the EC50 in assay [1] is 15.7 µg/mL (≈ 35.8 µM).
Turning to `Cc1cc(Cl)ccc1OCC(=O)O/N=C1/CCCCCCCCCCC(=O)OCCC1`, the EC50 in assay [1] worked out at 18.2 µg/mL (≈ 40.3 µM).
Regarding `Cc1cc(Cl)ccc1OCC(=O)O/N=C1\CCCCCCCCCCC(=O)OCCC1`, the EC50 in assay [1] is 18.3 µg/mL (≈ 40.5 µM).
For the compound `O=C1CCCCCCCCCC/C(=N/OC(=O)COc2ccc(Br)cc2Cl)CCCO1`, the EC50 in assay [1] was found to be 14.7 µg/mL (≈ 28.4 µM).
Take `O=C1CCCCCCCCCC/C(=N\OC(=O)COc2ccc(Br)cc2Cl)CCCO1`: in assay [1], the EC50 was 14.4 µg/mL (≈ 27.9 µM).
Take `O=C1CCCCCCCCCCC(=NOC(=O)COc2ccccc2)CCCO1`: the EC50 in assay [1] stood at 73.2 µg/mL (≈ 181 µM).
On the same count and under the same terms, for `Cc1ccccc1OCC(=O)ON=C1CCCCCCCCCCC(=O)OCCC1` the value was 117 µg/mL (≈ 281 µM).
Take `Cc1ccc(OCC(=O)ON=C2CCCCCCCCCCC(=O)OCCC2)cc1`: in assay [1], the EC50 came to 55.4 µg/mL (≈ 133 µM).
Regarding `COc1ccc(OCC(=O)ON=C2CCCCCCCCCCC(=O)OCCC2)cc1`, the half-maximal effective concentration (EC50) in assay [1] was determined as 48.8 µg/mL (≈ 113 µM).
`O=C1CCCCCCCCCCC(=NOC(=O)COc2ccccc2Cl)CCCO1`: the EC50 in assay [1] was found to be 30.6 µg/mL (≈ 69.9 µM).
Still for that read-out and setting: to `O=C1CCCCCCCCCCC(=NOC(=O)COc2cccc(Cl)c2)CCCO1` belongs 23.8 µg/mL (≈ 54.3 µM); to `O=C1CCCCCCCCCCC(=NOC(=O)COc2ccc(Cl)cc2)CCCO1`, 18.2 µg/mL (≈ 41.6 µM).
Consider `O=C1CCCCCCCCCCC(=NOC(=O)COc2cccc([N+](=O)[O-])c2)CCCO1`, for which the 50% effective concentration (EC50) in assay [1] was found to be 80.9 µg/mL (≈ 180 µM).
As to `Cc1cccc(OCC(=O)ON=C2CCCCCCCCCCC(=O)OCCC2)c1C`, in assay [1], the EC50 is 52.4 µg/mL (≈ 121 µM).
For `Cc1ccc(OCC(=O)ON=C2CCCCCCCCCCC(=O)OCCC2)cc1C`, the EC50 in assay [1] amounted to 55.4 µg/mL (≈ 128 µM).
The same measure, in the same setting: to `O=C(O)COc1ccc(Cl)cc1Cl` [2,4-DICHLOROPHENOXYACETIC ACID] belongs 117 µg/mL (≈ 531 µM); to `COC(=O)c1ccccc1S(=O)(=O)NC(=O)N(C)c1nc(C)nc(OC)n1` [TRIBENURON METHYL], 22.4 µg/mL (≈ 56.7 µM).

For the origin of these results see ChEMBL document CHEMBL3045596, “Synthesis and herbicidal activity of 12-(aryloxyacyloxyimino)-1,15-pentadecanlactone derivatives” (J Agric Food Chem, 2009).
